From ChEMBL document CHEMBL1821569, “Synthesis of novel 1,2,5-trisubstituted benzimidazoles as potential antitumor agents” (2011)

How the values were obtained:
Format in all cases: functional
TK-10 = test: Antitumor activity against human TK10 cells after 48 hrs by SRB assay; conditions: TK-10, 48 h
Outline: (§1)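 NCI 60-cell-line secondary screen. Continuous 48 h exposure at five concentration levels. Cell growth estimated by sulforhodamine B protein staining. GI50 taken as the concentration giving 50% reduction in net protein increase relative to untreated control cells over the incubation. TGI (total growth inhibition) and LC50 (50% cell kill) were also derived.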

KM12 = test: Antitumor activity against human KM12 cells after 48 hrs by SRB assay; conditions: KM12, 48 h
Outline: (§2)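 NCI 60-cell-line secondary screen. Cells were exposed continuously to drug for 48 h at five concentration levels (100, 10, 1.0, 0.1 and 0.01). Growth was estimated by sulforhodamine B protein staining. GI50 is the concentration giving a 50% reduction in net protein increase versus untreated control cells over the incubation. TGI (total growth inhibition) and LC50 (50% cell kill) were also derived.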

SK-MEL-28 = test: Antitumor activity against human SK-MEL-28 cells after 48 hrs by SRB assay; conditions: SK-MEL-28, 48 h; outline: as §2
NCI-H322M = test: Antitumor activity against human NCI-H322M cells after 48 hrs by SRB assay; outline: as §2
SN12C = test: Antitumor activity against human SN12C cells after 48 hrs by SRB assay; outline: as §2
NCI/ADR-RES = test: Antitumor activity against human NCI/ADR-RES cells after 48 hrs by SRB assay; outline: as §2
MDA-MB-435 = test: Antitumor activity against human MDA-MB-435 cells after 48 hrs by SRB assay; conditions: MDA-MB-435, 48 h; outline: as §2
LOX IMVI = test: Antitumor activity against human LOXIMVI cells after 48 hrs by SRB assay; outline: as §2
HOP-62 = test: Antitumor activity against human HOP62 cells after 48 hrs by SRB assay; conditions: HOP-62, 48 h; outline: as §2
RPMI-8226 = test: Antitumor activity against human RPMI8226 cells after 48 hrs by SRB assay; conditions: RPMI-8226, 48 h; outline: as §2
CCRF-CEM = test: Antitumor activity against human CCRF-CEM cells after 48 hrs by SRB assay; outline: as §2
NCI-H226 = test: Antitumor activity against human NCI-H226 cells after 48 hrs by SRB assay; conditions: NCI-H226, 48 h; outline: as §2
PC-3 = test: Antitumor activity against human PC3 cells after 48 hrs by SRB assay; conditions: PC-3, 48 h; outline: as §2
K562 = test: Antitumor activity against human K562 cells after 48 hrs by SRB assay; conditions: K562, 48 h; outline: as §2
SK-OV-3 = test: Antitumor activity against human SKOV3 cells after 48 hrs by SRB assay; conditions: SK-OV-3, 48 h; outline: as §2
SR = test: Antitumor activity against human SR cells after 48 hrs by SRB assay; outline: as §1
UACC-62 = test: Antitumor activity against human UACC62 cells after 48 hrs by SRB assay; conditions: UACC-62, 48 h; outline: as §1
SW-620 = test: Antitumor activity against human SW620 cells after 48 hrs by SRB assay; conditions: SW-620, 48 h; outline: as §1
MDA-MB-468 = test: Antitumor activity against human MDA-MB-468 cells after 48 hrs by SRB assay; conditions: MDA-MB-468, 48 h; outline: as §2
U-251 = test: Antitumor activity against human U251 cells after 48 hrs by SRB assay; conditions: U-251, 48 h; outline: as §1
SF-295 = test: Antitumor activity against human SF295 cells after 48 hrs by SRB assay; conditions: SF-295, 48 h; outline: as §2
SK-MEL-5 = test: Antitumor activity against human SK-MEL-5 cells after 48 hrs by SRB assay; conditions: SK-MEL-5, 48 h; outline: as §2
RXF 393 = test: Antitumor activity against human RXF393 cells after 48 hrs by SRB assay; conditions: RXF 393, 48 h; outline: as §2
SK-MEL-2 = test: Antitumor activity against human SK-MEL-2 cells after 48 hrs by SRB assay; conditions: SK-MEL-2, 48 h; outline: as §2
OVCAR-3 = test: Antitumor activity against human OVCAR3 cells after 48 hrs by SRB assay; conditions: OVCAR-3, 48 h; outline: as §2
OVCAR-5 = test: Antitumor activity against human OVCAR5 cells after 48 hrs by SRB assay; conditions: OVCAR-5, 48 h; outline: as §2
HCT-15 = test: Antitumor activity against human HCT15 cells after 48 hrs by SRB assay; conditions: HCT-15, 48 h; outline: as §2
UO-31 = test: Antitumor activity against human UO31 cells after 48 hrs by SRB assay; conditions: UO-31, 48 h; outline: as §1
MCF7 = test: Antitumor activity against human MCF7 cells after 48 hrs by SRB assay; conditions: MCF7, 48 h; outline: as §2
COLO 205 = test: Antitumor activity against human COLO205 cells after 48 hrs by SRB assay; conditions: COLO 205, 48 h; outline: as §2
T47D = test: Antitumor activity against human T47D cells after 48 hrs by SRB assay; outline: as §1
[1] = read-out: LC50 (the source's name)

## COC(=O)c1ccc2c(c1)nc(-c1cc3ccccc3[nH]c1=O)n2-c1cc(C(C)(C)C)[nH]n1
TK-10
  GI50: 16.9 µM
  TGI: 55.8 µM
TK-10; [1]
  CC50: > 100 µM
KM12
  GI50: 1.29 µM
KM12; [1]
  CC50: > 100 µM
SK-MEL-28
  TGI: > 100 µM
SK-MEL-28; [1]
  CC50: > 100 µM
NCI-H322M
  GI50: 0.929 µM
  LC50 (50% cell kill): > 100 µM
  TGI: > 100 µM
SN12C
  GI50: 5.61 µM
  TGI: > 100 µM
SN12C; [1]
  CC50: > 100 µM
NCI/ADR-RES
  GI50: 5.29 µM
  TGI: > 100 µM
NCI/ADR-RES; [1]
  CC50: > 100 µM
MDA-MB-435
  TGI: > 100 µM
MDA-MB-435; [1]
  CC50: > 100 µM
LOX IMVI
  GI50: 1.24 µM
LOX IMVI; [1]
  CC50: > 100 µM
HOP-62
  GI50: 0.996 µM
  LC50 (concentration giving 50% cell kill): > 100 µM
  TGI: > 100 µM
RPMI-8226
  GI50: 0.167 µM
  TGI: 0.987 µM
RPMI-8226; [1]
  CC50: > 100 µM
CCRF-CEM
  GI50: 0.585 µM
  TGI: > 100 µM
CCRF-CEM; [1]
  CC50: > 100 µM
NCI-H226
  GI50: 7 µM
  LC50 (50% cell kill): > 100 µM
  TGI: > 100 µM
PC-3
  GI50: 2.27 µM
  TGI: > 100 µM
PC-3; [1]
  CC50: > 100 µM
K562
  GI50: 1.73 µM
  TGI: > 100 µM
K562; [1]
  CC50: > 100 µM
SK-OV-3
  GI50: 28.5 µM
  TGI: > 100 µM
SK-OV-3; [1]
  CC50: > 100 µM
SR
  GI50: 10 µM
  TGI: > 100 µM
SR; [1]
  CC50: > 100 µM
UACC-62
  TGI: > 100 µM
UACC-62; [1]
  CC50: > 100 µM
SW-620
  TGI: > 100 µM
SW-620; [1]
  CC50: > 100 µM
MDA-MB-468
  GI50: 20.5 µM
  TGI: > 100 µM
MDA-MB-468; [1]
  CC50: > 100 µM
U-251
  GI50: 0.652 µM
  TGI: > 100 µM
U-251; [1]
  CC50: > 100 µM
SF-295
  GI50: 1.23 µM
  TGI: 25.5 µM
SF-295; [1]
  CC50: > 100 µM
SK-MEL-5
  GI50: 2.3 µM
  TGI: > 100 µM
SK-MEL-5; [1]
  CC50: > 100 µM
RXF 393
  GI50: 2.16 µM
  TGI: 8.86 µM
RXF 393; [1]
  CC50: > 100 µM
SK-MEL-2
  GI50: 2.25 µM
  TGI: > 100 µM
SK-MEL-2; [1]
  CC50: > 100 µM
OVCAR-3
  GI50: 6.27 µM
  TGI: > 100 µM
OVCAR-3; [1]
  CC50: > 100 µM
OVCAR-5
  TGI: > 100 µM
OVCAR-5; [1]
  CC50: > 100 µM
HCT-15
  LC50 (50% cell kill): > 100 µM
  TGI: > 100 µM
UO-31
  GI50: 0.533 µM
  TGI: > 100 µM
UO-31; [1]
  CC50: > 100 µM
MCF7
  GI50: > 100 µM
  TGI: > 100 µM
MCF7; [1]
  CC50: > 100 µM
COLO 205
  TGI: > 100 µM
COLO 205; [1]
  CC50: > 100 µM
T47D
  GI50: > 100 µM
  TGI: > 100 µM
T47D; [1]
  CC50: > 100 µM
